Measurements as given in ChEMBL document CHEMBL2321659, “Design, synthesis, and biological evaluation of indenoisoquinoline rexinoids with chemopreventive potential” (J Med Chem, 2013).
Activity calls are given as the source filed them. The rule behind the calls is not given here.

Experiments:
[1] = Cytotoxicity against African green monkey COS1 cells assessed as cell survival; format: cell-based; set-up: concentration or dose not given beside the values; conditions: chlorocebus aethiops, COS-1 cells; read-out: Activity
[2] = molecular target: T1, Retinoic acid receptor RXR-alpha (Homo sapiens, UniProt P19793); experiment: Activation of human RXRalpha activity expressed in COS1 cells after 12 hrs by RXRE-luciferase reporter gene assay; format: cell-based, COS-1
T1 sequence (P19793 whole entry): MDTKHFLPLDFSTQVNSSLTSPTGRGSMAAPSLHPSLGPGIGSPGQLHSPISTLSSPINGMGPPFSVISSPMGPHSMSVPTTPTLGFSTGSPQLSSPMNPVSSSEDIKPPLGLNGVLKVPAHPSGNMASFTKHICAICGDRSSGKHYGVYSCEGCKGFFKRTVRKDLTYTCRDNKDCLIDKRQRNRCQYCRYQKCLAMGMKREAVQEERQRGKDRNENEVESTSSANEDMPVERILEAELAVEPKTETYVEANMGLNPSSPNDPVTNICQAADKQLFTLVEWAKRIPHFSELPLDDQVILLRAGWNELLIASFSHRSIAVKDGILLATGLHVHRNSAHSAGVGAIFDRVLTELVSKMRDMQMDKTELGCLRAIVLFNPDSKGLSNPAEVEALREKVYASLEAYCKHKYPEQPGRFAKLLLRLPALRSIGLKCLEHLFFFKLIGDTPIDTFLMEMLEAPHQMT

[3] = molecular target: T2, Retinoic acid receptor RXR-alpha (Homo sapiens) (UniProt P19793); experiment: Activation of human RXRalpha activity expressed in COS1 cells assessed as induction ratio at 50 uM after 12 hrs by RXRE-luciferase reporter gene assay relative to untreated control; format: cell-based; conditions: COS-1
T2 sequence (whole entry): T1 sequence (P19793 whole entry)
Method in brief: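 COS-1 cells transiently co-transfected per well with 100 ng RXRE-firefly luciferase reporter, 50 ng human RXRα expression vector and 3 ng Renilla luciferase vector using Lipofectamine 2000 for 24 h, then exposed to compound for a further 12 h. Dual-luciferase read-out. Induction ratio taken at 50 µM test concentration.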

[4] = molecular target: T2, Retinoic acid receptor RXR-alpha (Homo sapiens); experiment: Binding affinity to RXRalpha (unknown origin) at 10 uM after 2 hrs by ultrafiltration LC-MS/MS analysis relative to control
Method in brief: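 Purified RXRα (10 µM stock in 50 mM Tris-HCl pH 7.5, 50 mM KCl, 1 mM EDTA) incubated with ligand (final 10 µM, DMSO) for 2 h at room temperature. Then 10 kDa ultrafiltration at 4 °C, three ammonium acetate pH 7.5 washes, release with 90% methanol, UHPLC-MS/MS (SRM). Binding ratio is peak area versus denatured-RXRα (60–70 °C, 15 min) control.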

[5] = molecular target: T3, Vitamin D3 receptor (Homo sapiens) (UniProt P11473); experiment: Binding affinity to VDR (unknown origin) after 30 mins by ultrafiltration LC-MS/MS analysis relative to 6-(6-aminohexyl)-5H-indeno[1,2-c]isoquinoline-5,11(6H)-dione; set-up: Activity: concentration or dose not given beside the values
T3 sequence (whole entry): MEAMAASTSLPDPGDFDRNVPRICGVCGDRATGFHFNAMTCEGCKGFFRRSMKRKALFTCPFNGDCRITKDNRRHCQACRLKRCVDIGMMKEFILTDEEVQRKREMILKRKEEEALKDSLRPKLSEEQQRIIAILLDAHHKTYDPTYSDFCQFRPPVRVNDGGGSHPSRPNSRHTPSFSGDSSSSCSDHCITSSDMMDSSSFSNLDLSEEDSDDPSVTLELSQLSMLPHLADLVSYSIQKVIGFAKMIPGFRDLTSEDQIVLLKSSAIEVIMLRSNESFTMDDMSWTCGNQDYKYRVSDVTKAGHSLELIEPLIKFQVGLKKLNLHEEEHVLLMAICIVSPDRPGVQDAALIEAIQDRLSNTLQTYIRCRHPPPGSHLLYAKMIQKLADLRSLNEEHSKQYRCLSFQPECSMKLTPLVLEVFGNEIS
Method in brief: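 Recombinant VDR incubated with ligand in 20 µL for 30 min at 37 °C in the dark with shaking. Then ultrafiltration at 4 °C and rinses with cold 50 mM ammonium acetate/0.1 mM NaCl pH 8.0. Bound ligand released with methanol containing genistein, dried under N2 and quantified by LC-MS. Controls were boiled hVDR or no protein.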

[6] = test system: HL-60; experiment: Cell cycle arrest in human HL60 cells assessed as accumulation at subG1 phase at 13 nM relative to control; format: functional
[7] = molecular target: T3, Vitamin D3 receptor (Homo sapiens); experiment: Binding affinity to VDR (unknown origin) assessed as inhibition of curcumin binding after 30 mins by ultrafiltration LC-MS/MS analysis
[8] = test system: HL-60; experiment: Cytotoxicity against human HL60 cells assessed as inhibition of cell proliferation after 96 hrs; format: functional, cell-based; conditions: HL-60, 96 h
[9] = test system: HL-60; experiment: Cell cycle arrest in human HL60 cells assessed as accumulation at subG1 phase at 250 nM relative to control; format: functional

| Compound | viability [1] [%] | EC50 [2] [µM] | Ratio [3] | fold change (FC) [4] | Activity [5] [%] | fold change (FC) [5] | Activity [4] | Activity [6] [%] | inhibition [7] | IC50 [8] [µM] | Activity [9] [%] |
| --- | --- | --- | --- | --- | --- | --- | --- | --- | --- | --- | --- |
| COC(=O)CC(=O)Nc1ccc2c3c(n(CCCN)c(=O)c2c1)-c1ccccc1C3=O | 85 | > 44.5 | > 1 | 1.7 |  |  |  |  |  |  |  |
| NCCCCn1c2c(c3ccccc3c1=O)C(=O)c1ccccc1-2 | 53.8 | 11.3 | 9.9 |  | 35.3 | 0.353 |  |  |  |  |  |
| NCCCCCCn1c2c(c3ccccc3c1=O)C(=O)c1ccccc1-2 | 24.9 | 16.4 | 6.7 |  | 100 | 1 |  |  |  |  |  |
| CN(C)CCCn1c2c(c3ccc(N)cc3c1=O)C(=O)c1ccccc1-2 | 53.7 | 7 | > 1 | 2.5 | 21.4 | 0.214 |  |  |  |  |  |
| CCOC(=O)CNc1ccc2c3c(n(CCCN)c(=O)c2c1)-c1ccccc1C3=O | 22.2 |  | < 1 |  | 1.62 | 0.0162 | inactive |  |  |  |  |
| NCCCn1c2c(c3ccc(N)cc3c1=O)Cc1ccccc1-2 | 49.3 | 10 | > 1 |  | 15.1 | 0.151 |  |  |  |  |  |
| NCCCn1c2c(c3ccccc3c1=O)C(=O)c1ccccc1-2 | 50.8 | 8.66 | 11.4 |  | 42.7 | 0.427 |  |  |  |  |  |
| CN(C)CCCn1c2c(c3ccccc3c1=O)C(=O)c1ccccc1-2 | 52.5 | 9.6 | > 1 | 2.6 |  |  |  |  |  |  |  |
| NCCCn1c2c(c3ccc(N)cc3c1=O)C(=O)c1ccccc1-2 | 52.1 | 4.4 |  |  |  |  |  | 4.5 | inactive | 0.092 | 28.7 |
| CNCCCn1c2c(c3ccccc3c1=O)C(=O)c1ccccc1-2 | 51.2 | 9.22 | > 1 | 7.6 |  |  |  |  |  |  |  |
| NCCCCCn1c2c(c3ccccc3c1=O)C(=O)c1ccccc1-2 | 40.7 | 12.2 | 4.9 |  | 83.8 | 0.838 |  |  |  |  |  |
